{"source": "ChEMBL document CHEMBL1125724", "about": "“Potential anti-AIDS agents. Synthesis and antiviral activity of naphthalenesulfonic acid derivatives against HIV-1 and HIV-2” (1991)", "key": {"[1]": {"molecular_target": "Human immunodeficiency virus type 1 reverse transcriptase (Human immunodeficiency virus 1) (UniProt Q72547)", "settings": "350 uM"}, "[2]": {"molecular_target": "Human immunodeficiency virus type 1 reverse transcriptase (Human immunodeficiency virus 1) (UniProt Q72547)", "settings": "350 uM", "remark": "listed apart in the source"}, "[3]": {"molecular_target": "Human immunodeficiency virus type 1 reverse transcriptase (Human immunodeficiency virus 1) (UniProt Q72547)", "settings": "14 uM"}, "[4]": {"molecular_target": "Human immunodeficiency virus type 1 reverse transcriptase (Human immunodeficiency virus 1) (UniProt Q72547)", "settings": "2.8 uM"}, "MT4 [5]": {"test_system": "MT4", "experiment": "Compound was evaluated for inhibitory effect against MT-4 cells of HIV-2 at a concentration of 4(16.8) ug/mL (uM).", "type": "functional, Homo sapiens", "procedure,_shortened": "(§1)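 HIV-2 (ROD strain) infected MT-4 cells at multiplicity of infection 0.02, incubated with a range of compound concentrations for 4 days. Viable cells counted by MTT method. Per-concentration inhibition of virus-induced cytopathogenicity; values are means of two separate experiments.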"}, "MT4 [6]": {"test_system": "MT4", "experiment": "Compound was evaluated for inhibitory effect against MT-4 cells of HIV-1 at a concentration of 20(84) ug/mL (uM).", "type": "functional, Homo sapiens", "procedure,_shortened": "(§2)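 HIV-1 (HTLV-III_B) infected MT-4 cells at multiplicity of infection 0.02, incubated with a range of compound concentrations for 4 days. Viable cells counted by MTT method. Per-concentration inhibition of virus-induced cytopathogenicity; values are means of two separate experiments.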"}, "MT4 [7]": {"test_system": "MT4", "experiment": "Compound was evaluated for inhibitory effect against MT-4 cells of HIV-2 at a concentration of 0.8(3.4) ug/mL (uM).", "type": "functional, Homo sapiens", "procedure,_shortened": "as §1"}, "MT4 [8]": {"test_system": "MT4", "experiment": "Compound was evaluated for inhibitory effect against MT-4 cells of HIV-2 at a concentration of 100(420) ug/mL (uM).", "type": "functional, Homo sapiens", "procedure,_shortened": "as §1"}, "MT4 [9]": {"test_system": "MT4", "experiment": "Compound tested for its inhibition of HIV-1 induced cytopathogenicity in MT-4 cells.", "type": "functional", "settings": "Homo sapiens, read-out: ED50 (the source's name)", "procedure,_shortened": "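MT-4 cells infected with HIV-1 (HTLV-III_B) at MOI 0.02 and incubated 4 days with a range of compound concentrations. Viable cells were counted by MTT. ED50 is the 50% antiviral dose from inhibition of virus-induced cytopathogenicity, given as the mean of two separate experiments.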"}, "MT4 [10]": {"test_system": "MT4", "experiment": "Compound tested for its inhibition of HIV-2 induced cytopathogenicity in MT-4 cells.", "type": "functional", "settings": "Homo sapiens, read-out: ED50 (the source's name)", "procedure,_shortened": "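MT-4 cells infected with HIV-2 (ROD) at MOI 0.02 and incubated 4 days with a range of compound concentrations. Viable cells were counted by MTT. ED50 is the dose giving 50% inhibition of virus-induced cytopathogenicity, given as the mean of two separate experiments.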"}, "MT4 [11]": {"test_system": "MT4", "experiment": "Compound was evaluated for inhibitory effect against MT-4 cells of HIV-1 at a concentration of 0.8(3.4) ug/mL (uM).", "type": "functional, Homo sapiens", "procedure,_shortened": "as §2"}, "MT4 [12]": {"test_system": "MT4", "experiment": "Compound was evaluated for inhibitory effect against MT-4 cells of HIV-2 at a concentration of 20(84) ug/mL (uM).", "type": "functional, Homo sapiens", "procedure,_shortened": "as §1"}, "MT4 [13]": {"test_system": "MT4", "experiment": "Compound tested for its ability to reduce viability of mock-infected MT-4 cells.", "type": "functional", "settings": "Homo sapiens, read-out: CD50 (the source's name)", "procedure,_shortened": "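Mock-infected MT-4 cells were incubated 4 days with a range of compound concentrations, and viability was read by MTT. CD50 is the 50% cytotoxic dose from reduced viability, given as the mean of two separate experiments.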"}, "MT4 [14]": {"test_system": "MT4", "experiment": "Cell viability at a concentration of 0.8(3.4) ug/mL (uM).", "type": "functional, Homo sapiens"}, "MT4 [15]": {"test_system": "MT4", "experiment": "Cell viability at a concentration of 100(420) ug/mL (uM).", "type": "functional, Homo sapiens"}, "MT4 [16]": {"test_system": "MT4", "experiment": "Cell viability at a concentration of 20(84) ug/mL (uM).", "type": "functional, Homo sapiens"}, "MT4 [17]": {"test_system": "MT4", "experiment": "Cell viability at a concentration of 4(16.8) ug/mL (uM).", "type": "functional, Homo sapiens"}, "[18]": {"molecular_target": "Human immunodeficiency virus type 1 reverse transcriptase (Human immunodeficiency virus 1) (UniProt Q72547)", "experiment": "Compound tested for % inhibition of cell-free HIV-1 Reverse Transcriptase at a concentration of 84 uM.", "procedure,_shortened": "(§3)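 HIV-1 RT from partially purified, concentrated disrupted virions. Reaction at 37 °C for 30 min in 50 mM Tris-HCl pH 8.4, 2 mM DTT, 100 mM KCl, 10 mM MgCl2, 0.1% Triton X-100, with 1 µCi [methyl-3H]dTTP (30 Ci/mmol) and 0.01 unit poly(rA)·oligo(dT). Stopped with 5% TCA; precipitate collected on glass-fiber filters and counted by liquid scintillation. Experimental variation at most 10%.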"}, "[19]": {"molecular_target": "Human immunodeficiency virus type 1 reverse transcriptase (Human immunodeficiency virus 1) (UniProt Q72547)", "experiment": "Compound tested for % inhibition of cell-free HIV-1 Reverse Transcriptase at a concentration of 16.8 uM", "procedure,_shortened": "as §3"}, "[20]": {"molecular_target": "Human immunodeficiency virus type 1 reverse transcriptase (Human immunodeficiency virus 1) (UniProt Q72547)", "experiment": "Inhibitory dose at a concentration of 2100 uM cell-free HIV-1 Reverse Transcriptase", "procedure,_shortened": "as §3"}, "MT4 [21]": {"test_system": "MT4", "experiment": "Compound was evaluated for inhibitory effect against MT-4 cells of HIV-1 at a concentration of 100(420) ug/mL (uM).", "type": "functional, Homo sapiens", "procedure,_shortened": "as §2"}, "[22]": {"test_system": "Human immunodeficiency virus 1", "experiment": "Compound tested for % inhibition of giant cell formation at a concentration of 420 uM"}}}
{"smiles": "Cc1ccc(C(=O)Nc2ccc(S(=O)(=O)O)c3cc(S(=O)(=O)O)cc(S(=O)(=O)O)c23)cc1NC(=O)c1cccc(NC(=O)Nc2cccc(C(=O)Nc3cc(C(=O)Nc4ccc(S(=O)(=O)O)c5cc(S(=O)(=O)O)cc(S(=O)(=O)O)c45)ccc3C)c2)c1", "values": [{"measurement": "inhibition", "setting": "[1]", "value": 92, "unit": "%"}, {"measurement": "ID50", "setting": "[2]", "value": 42, "unit": "µg/mL"}, {"measurement": "inhibition", "setting": "[3]", "value": 22, "unit": "%"}, {"measurement": "inhibition", "setting": "[4]", "value": 18, "unit": "%"}]}
{"smiles": "Nc1cc(S(=O)(=O)O)c2ccccc2c1N", "values": [{"measurement": "Inhibition", "setting": "MT4 [5]", "value": 3, "unit": "%"}, {"measurement": "Inhibition", "setting": "MT4 [6]", "value": 0, "unit": "%"}, {"measurement": "Inhibition", "setting": "MT4 [7]", "value": 1, "unit": "%"}, {"measurement": "Inhibition", "setting": "MT4 [8]", "value": 0, "unit": "%"}, {"measurement": "EC50", "setting": "MT4 [9]", "value": "> 45", "unit": "µg/mL"}, {"measurement": "EC50", "setting": "MT4 [10]", "value": "> 45", "unit": "µg/mL"}, {"measurement": "Inhibition", "setting": "MT4 [11]", "value": 0, "unit": "%"}, {"measurement": "Inhibition", "setting": "MT4 [12]", "value": 0, "unit": "%"}, {"measurement": "CC50", "setting": "MT4 [13]", "value": 45, "unit": "µg/mL"}, {"measurement": "Cell viability", "setting": "MT4 [14]", "value": 13}, {"measurement": "Cell viability", "setting": "MT4 [15]", "value": 97}, {"measurement": "Cell viability", "setting": "MT4 [16]", "value": 1}, {"measurement": "Cell viability", "setting": "MT4 [17]", "value": 0}, {"measurement": "inhibition", "setting": "[18]", "value": 1, "unit": "%"}, {"measurement": "inhibition", "setting": "[19]", "value": 2, "unit": "%"}, {"measurement": "ID50", "setting": "[20]", "value": "> 500", "unit": "µg/mL"}, {"measurement": "Inhibition", "setting": "MT4 [21]", "value": 0, "unit": "%"}, {"measurement": "inhibition", "setting": "[22]", "value": 0, "unit": "%"}]}
